# Experimental data taken from ChEMBL document CHEMBL1152990, “The mechanism of action of beta-D-2'-deoxy-2'-fluoro-2'-C-methylcytidine involves a second metabolic pathway leading to beta-D-2'-deoxy-2'-fluoro-2'-C-methyluridine 5'-triphosphate, a potent inhibitor of the hepatitis C virus RNA-dependent RNA polymerase” (Antimicrob Agents Chemother, 2008).
# B1: Cytidine deaminase (Homo sapiens), P32320 (protein)
# chain: MAQKRPACTLKPECVQQLLVCSQEAKKSAYCPYSHFPVGAALLTQEGRIFKGCNIENACYPLGICAERTAIQKAVSEGYKDFRAIAIASDMQDDFISPCGACRQVMREFGTNWPVYMTKPDGTYIVMTVQELLPSSFGPEDLQKTQ
# B2: UMP-CMP kinase (Homo sapiens), P30085 (protein)
# chain: MKPLVVFVLGGPGAGKGTQCARIVEKYGYTHLSAGELLRDERKNPDSQYGELIEKYIKEGKIVPVEITISLLKREMDQTMAANAQKNKFLIDGFPRNQDNLQGWNKTMDGKADVSFVLFFDCNNEICIERCLERGKSSGRSDDNRESLEKRIQTYLQSTKPIIDLYEEMGKVKKIDASKSVDEVFDEVVQIFDKEG
# B3: Deoxycytidylate deaminase (Homo sapiens), P32321 (protein)
# chain: MSEVSCKKRDDYLEWPEYFMAVAFLSAQRSKDPNSQVGACIVNSENKIVGIGYNGMPNGCSDDVLPWRRTAENKLDTKYPYVCHAELNAIMNKNSTDVKGCSMYVALFPCNECAKLIIQAGIKEVIFMSDKYHDSDEATAARLLFNMAGVTFRKFIPKCSKIVIDFDSINSRPSQKLQ
# Assays:
# [1] = substrate: Nc1ccn([C@@H]2O[C@H](CO)[C@@H](O)[C@H]2F)c(=O)n1; details: Homo sapiens; Huh-7
# [2] = substrate: C[C@@]1(F)[C@H](O)[C@@H](CO)O[C@H]1n1ccc(N)nc1=O; details: Homo sapiens; Huh-7
# [3] = substrate: Nc1ccn([C@H]2C[C@H](O)[C@@H](CO)O2)c(=O)n1; details: Homo sapiens; Huh-7
# [4] = substrate: C[C@@]1(O)[C@H](O)[C@@H](CO)O[C@H]1n1ccc(N)nc1=O; details: Homo sapiens; Huh-7
# [5] = substrate: Nc1ccn([C@@H]2O[C@H](CO)[C@@H](O)[C@H]2F)c(=O)n1; details: Homo sapiens; Huh-7; remark: listed apart in the source
# [6] = substrate: Nc1ccn([C@H]2C[C@H](O)[C@@H](CO)O2)c(=O)n1; details: Homo sapiens; Huh-7; remark: listed apart in the source
# [7] = substrate: C[C@@]1(F)[C@H](O)[C@@H](CO)O[C@H]1n1ccc(N)nc1=O; experiment: (§1) Activity of cloned cytidine deaminase in human HuH7 cells at 4 mM by spectrophotometric analysis; assay type: cell-based; details: Huh-7
# Procedure, shortened: (§2)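 Recombinant human CDA cloned from Huh-7 cells. Reaction at 30°C in 50 mM Tris-HCl pH 7.5, started by adding enzyme. Deamination was followed spectrophotometrically at wavelengths chosen by substrate level, with Δɛ set per wavelength. Rates came from the linear trace and Beer's law and were fitted to Michaelis-Menten. Highest concentration tested 4 mM.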
# [8] = substrate: C[C@@]1(O)[C@H](O)[C@@H](CO)O[C@H]1n1ccc(N)nc1=O; experiment: as §1; assay type: cell-based; details: Huh-7
# Procedure, shortened: as §2
# [9] = substrate: C[C@@]1(F)[C@H](O)[C@@H](COP(=O)(O)O)O[C@H]1n1ccc(=O)[nH]c1=O; experiment: Ratio of Kcat to Km for cloned UMP-CMP kinase in human HuH7 cells assessed as formation of RO2433 diphosphate by spectrophotometry; assay type: cell-based; details: Huh-7
# Procedure, shortened: (§3)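 Recombinant human kinase read out by PK/LDH coupling, following NADH oxidation at 340 nm. Rates were measured over varied substrate levels and fitted for steady-state parameters.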
# [10] = substrate: C[C@@]1(F)[C@H](O)[C@@H](COP(=O)(O)O)O[C@H]1n1ccc(=O)[nH]c1=O; experiment: Activity of cloned UMP-CMP kinase in human HuH7 cells assessed as formation of RO2433 diphosphate by spectrophotometry; assay type: cell-based; details: Huh-7
# Procedure, shortened: as §3
# [11] = substrate: C[C@@]1(F)[C@H](O)[C@@H](COP(=O)(O)O)O[C@H]1n1ccc(N)nc1=O; experiment: Activity of cloned deoxycytidylate deaminase in human HepG2 cells by HPLC assay; assay type: cell-based
# Procedure, shortened: (§4)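 Recombinant His-tagged human DCTD cloned from HepG2 cells. 0.56 μg enzyme in 50 mM Tris-HCl pH 7.5, 2 mM MgCl2, 20 mM β-mercaptoethanol, at 37°C. Samples taken at 5, 10 and 20 min, quenched with HCl and filtered. Nucleotides were resolved by SAX HPLC (KH2PO4 pH 3.5 gradient), detected at 254 nm and quantified against standard curves.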
# [12] = substrate: C[C@@]1(F)[C@H](O)[C@@H](COP(=O)(O)O)O[C@H]1n1ccc(N)nc1=O; experiment: Ratio of Kcat to Km for cloned deoxycytidylate deaminase in human HepG2 cells by HPLC assay; assay type: cell-based
# Procedure, shortened: as §4
# [13] = substrate: Nc1ccn([C@H]2C[C@H](O)[C@@H](COP(=O)(O)O)O2)c(=O)n1; experiment: Ratio of Kcat to Km for cloned deoxycytidylate deaminase in human HepG2 cells by spectrophotometric analysis; assay type: cell-based
# Procedure, shortened: (§5)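 Recombinant human DCTD cloned from HepG2 cells, 9.3 nM final, with dCMP substrate. Spectrophotometric deamination at 37°C, monitoring absorbance at 290 nm (Δɛ = 1,694 M−1 cm−1). Rates from linear traces were fitted to Michaelis-Menten to obtain Km, kcat and kcat/Km.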
# [14] = substrate: Nc1ccn([C@H]2C[C@H](O)[C@@H](COP(=O)(O)O)O2)c(=O)n1; experiment: Activity of cloned deoxycytidylate deaminase in human HepG2 cells by spectrophotometric analysis; assay type: cell-based
# Procedure, shortened: as §5
protein,measurement,setting,value
B1,kcat/Km,[1],140000 M⁻¹ s⁻¹
same,kcat/Km,[2],65 M⁻¹ s⁻¹
same,kcat/Km,[3],120000 M⁻¹ s⁻¹
same,kcat/Km,[4],58 M⁻¹ s⁻¹
same,Km,[5],27 µM
same,kcat,[5],3.8 s⁻¹
same,Km,[6],41 µM
same,kcat,[6],4.8 s⁻¹
same,Km,[7],4000 µM
same,kcat,[7],0.26 s⁻¹
same,Km,[8],3100 µM
same,kcat,[8],0.18 s⁻¹
B2,kcat/Km,[9],9100 M⁻¹ s⁻¹
same,Km,[10],870 µM
same,kcat,[10],7.9 s⁻¹
B3,Km,[11],2000 µM
same,kcat,[11],0.82 s⁻¹
same,kcat/Km,[12],400 M⁻¹ s⁻¹
same,kcat/Km,[13],2.8e+06 M⁻¹ s⁻¹
same,Km,[14],87 µM
same,kcat,[14],246 s⁻¹
